Experiments:
DU-145 = experiment: Cytotoxicity against human DU145 cells by SRB assay; type: functional
SK-OV-3 = experiment: Cytotoxicity against human SKOV3 cells by SRB assay; type: functional
NCI-H460 = experiment: Cytotoxicity against human NCI-H460 cells by SRB assay; type: functional
[1] = Inhibition of bovine brain tubulin assembly after 20 mins; parameters: species or system Bos taurus
In short: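 Bovine brain tubulin (10 µM) was preincubated with varying compound concentrations in glutamate buffer at 30 °C and then cooled to 0 °C. GTP was added, and the mixtures were warmed to 30 °C in a recording spectrophotometer. Assembly was followed turbidimetrically.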

Molecule COc1ccc(/C=C/c2cc(OC)c(OC)c(OC)c2)c(O[C@@H]2O[C@H](C(=O)O)[C@@H](O)[C@H](O)[C@H]2O)c1O has a GI50 (DU-145) of over 88000 nM, a GI50 (SK-OV-3) of 30000 nM and a GI50 (NCI-H460) of 26000 nM.

For COc1cc(/C=C\c2ccc(OC)c(O[C@@H]3O[C@H](C(=O)O)[C@@H](O)[C@H](O)[C@H]3O)c2O)cc(OC)c1OC, the GI50 (DU-145) was 3300 nM, the GI50 (SK-OV-3) was 2100 nM and the GI50 (NCI-H460) was 1800 nM.

With COc1cc(/C=C/c2ccc(OC)c(O[C@@H]3O[C@H](C(=O)O)[C@@H](O)[C@H](O)[C@H]3O)c2O)cc(OC)c1OC the GI50 (DU-145) was over 98000 nM, the GI50 (SK-OV-3) was over 85000 nM and the GI50 (NCI-H460) was 26000 nM.

Work on COc1ccc(/C=C\c2cc(OC)c(OC)c(OC)c2)c(O[C@@H]2O[C@H](C(=O)O)[C@@H](O)[C@H](O)[C@H]2O)c1O yielded a GI50 (DU-145) of 4400 nM, a GI50 (SK-OV-3) of 2300 nM and a GI50 (NCI-H460) of 3000 nM.

With COc1ccc(/C=C\c2cc(OC)c(OC)c(OC)c2)cc1O [COMBRETASTATIN A4] the GI50 (DU-145) was 1 nM.

For COc1ccc(/C=C\c2cc(OC)c(OC)c(OC)c2)c(O)c1O [COMBRETASTATIN A-1], the IC50 [1] was 1100 nM, the GI50 (DU-145) was 13 nM and the GI50 (NCI-H460) was 46 nM.

Source: ChEMBL document CHEMBL1165983, “Regio- and stereospecific synthesis of mono-beta-d-glucuronic acid derivatives of combretastatin A-1” (J Nat Prod, 2010)
